Results as given in article PMC3304490 (Biochemical Journal, 2012).
Values joined by “and” are separate entries in the source; they are usually repeats but may differ in a detail not shown here. Equal values may be shown once. Read-outs that look alike come from different tables or passages of the source.

Assays:
[1] = molecular target: CR8 (DxDxD) domain of LRP (Homo sapiens, UniProt Q07954); assay: Tryptophan fluorescence titration of amino acid ligands with CR8 domain; type: binding; settings: for fold weaker Kd than lysine methyl ester: pH 5.5, I=0.02; for ΔG^u: unitary free energy; for slope of Debye–Hückel plot (−zA×zB): ionic-strength-dependence of binding
CR8 (DxDxD) domain of LRP, sequence (Q07954 1060-1099 limits assumed): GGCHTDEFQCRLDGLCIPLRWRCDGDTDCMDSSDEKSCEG

[2] = molecular target: CR5 (DxDDD) domain of LRP (Homo sapiens, UniProt Q07954); assay: Tryptophan fluorescence titration of amino acid ligands with CR5 domain; type: binding; settings: for ΔG^u: unitary free energy
CR5 (DxDDD) domain of LRP, sequence (Q07954 934-973 limits assumed): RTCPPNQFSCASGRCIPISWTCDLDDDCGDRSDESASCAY
Summary of the method: (§1)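 Each CR domain (1–3 μM) was titrated at 298 K in buffer with 1 mM Ca2+ and 0.1% PEG 8000: 20 mM Mes at pH 5.5 or 20 mM Tris/HCl at pH 7.4, with NaCl set to the target ionic strength. Tryptophan emission (λex 280 nm) was read at the wavelength of maximal change and averaged over 120 s, with blank and dilution correction. Kd came from a non-linear single-site fit, using the protonated ligand fraction.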

[3] = test system: cluster II CR domains of LRP; assay: Fluorescence titrations, summary statements across several CR domains; type: binding
Summary of the method: as §1

[4] = molecular target: D1085A (DxxxD) CR8 variant (Homo sapiens, UniProt Q07954, D1085A); assay: Tryptophan fluorescence titration of amino acid ligands with CR8 variant D1085A; type: binding; settings: for Kd: I=0.02, pH 5.5, 298 K; for ΔG^u: unitary free energy
D1085A (DxxxD) CR8 variant, sequence (Q07954 1060-1099 D1085A limits assumed): as the sequence (Q07954 1060-1099 limits assumed) above, with D26A counted along it
Summary of the method: as §1

[5] = molecular target: CR3 (DxDxD) domain of LRP (Homo sapiens, UniProt Q07954); assay: Tryptophan fluorescence titration of amino acid ligands with CR3 domain; type: binding; settings: for ΔG^u: unitary free energy
CR3 (DxDxD) domain of LRP, sequence (Q07954 852-892 limits assumed): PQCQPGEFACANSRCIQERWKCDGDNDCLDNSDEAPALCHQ
Summary of the method: as §1

[6] = cited from earlier work
[7] = pKa values used for correction of ligand concentration; type: physicochemical; settings: pH 5.5
[8] = physiological ionic strength, binding favoured at pH 7.4
[9] = CR3, CR5 and CR8, I=0.02, both pH values
[10] = Table 3, pH 7.4, ionic strength not given
[11] = irrespective of ionic strength or pH, results not shown

## COC(=O)[C@H](C)N [Alanine methyl ester]
[1]
  Kd: 4900 ± 250 µM
  fold weaker Kd than lysine methyl ester: 28 fold
[1]; Table 3, pH 5.5
  ΔG°: -3.15 kcal/mol
[2]
  Kd: 4100 ± 240 µM
[2]; Table 3, pH 5.5
  ΔG°: -3.25 kcal/mol
[2]; pH 5.5
  fold weaker Kd than lysine methyl ester: 23 fold
[3]; CR5 and CR8
  ΔΔG° compared with lysine methyl ester: 1.86 to 1.98 kcal/mol

## COC(=O)[C@@H](N)CCCN=C(N)N [Arginine methyl ester]
[1]; I=0.02, pH 5.5
  ΔG°: -5.02 kcal/mol
  ΔG^u: -7.39 kcal/mol
[1]; I=0.02, pH 5.5, 298 K
  Kd: 210 ± 10 µM
[1]; I=0.02, pH 7.4
  ΔG°: -4.68 kcal/mol
  ΔG^u: -7.05 kcal/mol
[1]; I=0.17, pH 5.5
  ΔG°: -4.23 kcal/mol
  ΔG^u: -6.6 kcal/mol
[1]; I=0.17, pH 5.5, 298 K
  Kd: 780 ± 10 µM
[1]; I=0.17, pH 7.4
  ΔG°: -4.42 kcal/mol
  ΔG^u: -6.79 kcal/mol
[4]; I=0.02, pH 5.5
  ΔG°: -3.49 kcal/mol
  ΔG^u: -5.86 kcal/mol
[4]
  Kd: 2800 ± 110 µM
[4]; I=0.02, pH 7.4
  ΔG°: -3.13 kcal/mol
  ΔG^u: -5.5 kcal/mol
[2]; I=0.02, pH 5.5
  ΔG°: -4.83 kcal/mol
  ΔG^u: -7.19 kcal/mol
[2]; I=0.02, pH 5.5, 298 K
  Kd: 290 ± 10 µM
[2]; I=0.02, pH 7.4
  ΔG°: -4.42 kcal/mol
  ΔG^u: -6.76 kcal/mol
[2]; I=0.17, pH 5.5
  ΔG°: -4.18 kcal/mol
  ΔG^u: -6.55 kcal/mol
[2]; I=0.17, pH 5.5, 298 K
  Kd: 840 ± 50 µM
[2]; I=0.17, pH 7.4
  ΔG°: -4.25 kcal/mol
  ΔG^u: -6.62 kcal/mol
[2]; [8]
  difference in ΔG° between pH 5.5 and 7.4: 0.3 kJ/mol
[5]; I=0.02, pH 5.5
  ΔG°: -4.33 kcal/mol
  ΔG^u: -6.69 kcal/mol
[5]; I=0.02, pH 5.5, 298 K
  Kd: 680 ± 70 µM
[5]; I=0.02, pH 7.4
  ΔG°: -4.25 kcal/mol
  ΔG^u: -6.62 kcal/mol
[5]; I=0.17, pH 5.5
  ΔG°: -3.66 kcal/mol
  ΔG^u: -6.02 kcal/mol
[5]; I=0.17, pH 5.5, 298 K
  Kd: 2090 ± 160 µM
[5]; I=0.17, pH 7.4
  ΔG°: -4.23 kcal/mol
  ΔG^u: -6.6 kcal/mol

## COC(=O)[C@@H](N)CCCCN [Lysine methyl ester]
[1]; 298 K, pH 7.4, I=0.17, from interpolated Kd
  ΔG°: -4.66 kcal/mol
[1]; I=0.02, pH 5.5
  ΔG°: -5.14 kcal/mol
  ΔG^u: -7.5 kcal/mol
[1]; I=0.02, pH 5.5, 298 K
  Kd: 170 ± 10 µM
[1]; I=0.02, pH 7.4
  ΔG°: -5.11 kcal/mol
  ΔG^u: -7.46 kcal/mol
[1]; I=0.17, pH 5.5
  ΔG°: -4.42 kcal/mol
  ΔG^u: -6.79 kcal/mol
[1]; I=0.17, pH 5.5, 298 K
  Kd: 570 ± 20 µM
[1]; I=0.17, pH 7.4
  ΔG°: -4.71 kcal/mol
  ΔG^u: -7.07 kcal/mol
[1]; at saturation (Figure 2)
  blue shift of CR8 tryptophan fluorescence: approximately 7 nm
[1]; pH 5.5
  slope of Debye–Hückel plot (−zA×zB): 2.2
[1]; pH 7.4, I=0.17, 294 K (Figure 2)
  maximum quench of CR8 fluorescence at saturation: 66%
[1]; pH 7.4, I=0.17, van't Hoff analysis
  ΔS°: 29 J·K^−1·mol^−1
[1]; pH 7.4
  slope of Debye–Hückel plot (−zA×zB): 1.5 and 1.53
[1]; physiological conditions of 310 K and I=0.17, pH 7.4
  ΔG: -4.57 kcal/mol
[1]; read-out: interpolated Kd, 298 K, pH 7.4, I=0.17, from van't Hoff plot
  Kd: 380 µM
[1]; van't Hoff plot 279–310 K, pH 7.4, I=0.17
  ΔH°: -2.56 kcal/mol
[4]
  Kd of D1085A, fold higher than for N^α-acetyl-lysine methyl ester: ~ 3 fold
  Kd: 3700 ± 130 µM
[4]; I=0.02, pH 5.5
  ΔG°: -3.32 kcal/mol
  ΔG^u: -5.69 kcal/mol
[4]; I=0.02, pH 7.4
  ΔG°: -3.27 kcal/mol
  ΔG^u: -5.64 kcal/mol
[4]; pH 5.5 and I=0.02
  fold decrease of Kd compared with N^α-acetyl-lysine methyl ester: less than 4 fold
[2]; I=0.02, pH 5.5
  ΔG°: -5.11 kcal/mol
  ΔG^u: -7.46 kcal/mol
[2]; I=0.02, pH 5.5, 298 K
  Kd: 180 ± 10 µM
[2]; I=0.02, pH 7.4
  ΔG°: -4.85 kcal/mol
  ΔG^u: -7.22 kcal/mol
[2]; I=0.17, pH 5.5
  ΔG°: -4.4 kcal/mol
  ΔG^u: -6.76 kcal/mol
[2]; I=0.17, pH 5.5, 298 K
  Kd: 600 ± 40 µM
[2]; I=0.17, pH 7.4
  ΔG°: -4.64 kcal/mol
  ΔG^u: -7 kcal/mol
[6]; α-amino group
  pKa: 7.2
[3]; [9]
  fold reduction in Kd compared with N^α-acetyl-lysine methyl ester: 5–18 fold
  increase in ΔG° compared with N^α-acetyl-lysine methyl ester: 1.03 to 1.72 kcal/mol
[5]; I=0.02, pH 5.5
  ΔG°: -4.47 kcal/mol
  ΔG^u: -6.84 kcal/mol
[5]; I=0.02, pH 5.5, 298 K
  Kd: 530 ± 50 µM
[5]; I=0.02, pH 7.4
  ΔG°: -4.97 kcal/mol
  ΔG^u: -7.34 kcal/mol
[5]; I=0.17, pH 5.5
  ΔG°: -3.99 kcal/mol
  ΔG^u: -6.36 kcal/mol
[5]; I=0.17, pH 5.5, 298 K
  Kd: 1190 ± 110 µM
[5]; I=0.17, pH 7.4
  ΔG°: -4.68 kcal/mol
  ΔG^u: -7.05 kcal/mol
[5]; [8]
  difference in ΔG° between pH 5.5 and 7.4: 2.9 kJ/mol

## COC(=O)[C@H](CCCCN)NC(C)=O [N^α-acetyl-lysine methyl ester]
[1]; I=0.02, pH 5.5
  ΔG°: -3.42 kcal/mol
[1]; I=0.02, pH 5.5, 298 K
  Kd: 3100 ± 440 µM
[1]; I=0.02, pH 7.4
  ΔG°: -3.75 kcal/mol
[1]; I=0.17, pH 5.5
  ΔG°: -3.51 kcal/mol
[1]; I=0.17, pH 5.5, 298 K
  Kd: 2600 ± 280 µM
[1]; I=0.17, pH 7.4
  ΔG°: -3.42 kcal/mol
[4]; I=0.02, pH 5.5
  ΔG°: -2.58 kcal/mol
[4]
  Kd: 12800 ± 2000 µM
[4]; I=0.02, pH 7.4
  ΔG°: -2.58 kcal/mol
[4]; compared with domains with central aspartate
  loss of binding energy for D1085A: 0.837 to 1.22 kcal/mol
[2]; I=0.02, pH 5.5
  ΔG°: -3.75 kcal/mol
[2]; I=0.02, pH 5.5, 298 K
  Kd: 1800 ± 160 µM
[2]; I=0.02, pH 7.4
  ΔG°: -3.8 kcal/mol
[2]; I=0.17, pH 5.5
  ΔG°: -3.59 kcal/mol
[2]; I=0.17, pH 5.5, 298 K
  Kd: 2300 ± 490 µM
[2]; I=0.17, pH 7.4
  ΔG°: -3.54 kcal/mol
[3]; CR3, CR5 and CR8, two ionic strengths, pH 5.5 and 7.4
  range of ΔG° values: -3.8 to -3.42 kcal/mol
[5]; I=0.02, pH 5.5
  ΔG°: -3.47 kcal/mol
[5]; I=0.02, pH 5.5, 298 K
  Kd: 2900 ± 120 µM
[5]; I=0.02, pH 7.4
  ΔG°: -3.7 kcal/mol
[5]; I=0.17, pH 5.5
  ΔG°: -3.47 kcal/mol
[5]; I=0.17, pH 5.5, 298 K
  Kd: 2900 ± 280 µM
[5]; I=0.17, pH 7.4
  ΔG°: -3.56 kcal/mol

## Aspartate methyl ester
[1]; Table 3, pH 5.5
  ΔG°: -1.51 kcal/mol
[1]; Table 3, pH 7.4
  ΔG°: -1.27 kcal/mol
[4]
  fold weaker Kd of D1085A variant than of CR8: ~ 3 fold
[4]; Table 3, pH 5.5
  ΔG°: -0.86 kcal/mol
[4]; Table 3, pH 7.4
  ΔG°: -0.789 kcal/mol
[2]; Table 3, pH 5.5
  ΔG°: -1.67 kcal/mol
[2]; Table 3, pH 7.4
  ΔG°: -1.63 kcal/mol
[2]; [10]
  Kd: 63000 ± 5000 µM
[3]; Table 3 domains
  fold weaker Kd than lysine methyl ester: 65–450 fold
  ΔΔG° compared with lysine methyl ester: 2.46 to 3.63 kcal/mol
[3]; titrations repeated with EDTA to remove Ca^2+, results not shown
  perturbation of CR domain tryptophan fluorescence in presence of EDTA: no perturbation
[5]; Table 3, pH 5.5
  ΔG°: -1.48 kcal/mol
[5]; Table 3, pH 7.4
  ΔG°: -1.6 kcal/mol
[5]; [10]
  Kd: 66000 ± 11000 µM

## CCOC(=O)[C@@H](N)CCCCN [lysine ethyl ester]
[1]; [11]
  binding affinity compared with lysine methyl ester: negligible difference
[2]; [11]
  binding affinity compared with lysine methyl ester: negligible difference
[5]; [11]
  binding affinity compared with lysine methyl ester: negligible difference

## COC(=O)[C@@H](N)Cc1c[nH]cn1 [Histidine methyl ester]
[1]; Table 3, pH 5.5
  ΔG°: -4.83 kcal/mol
[4]; Table 3, pH 5.5
  ΔG°: -3.18 kcal/mol
[2]; Table 3, pH 5.5
  ΔG°: -4.76 kcal/mol
[6]; side chain (imidazole)
  pKa: 5.33
[3]; four domains, pH 5.5 and low ionic strength
  ΔΔG° compared with lysine methyl ester: 0.14 to 0.48 kcal/mol
[5]; Table 3, pH 5.5
  ΔG°: -3.99 kcal/mol
[7]
  fraction of the imidazole protonated: ~ 40%

## NCCCC[C@H](N)C(=O)O [unmodified lysine, lysine]
[1]
  Kd: 1050 µM
  fold weaker Kd than lysine methyl ester: 6 fold
